Activity calls are given as the source filed them.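 The calls were made as follows, unless noted: active = compounds giving at least 50% inhibition in the cell-based MKP-3 phosphatase rescue imaging test; inactive = the rest.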

Assay [1] is described as follows: inhibitors of TNFa-induced NFkB p65 translocation, primary screen, imaging, HUVEC, MLSMR starter and 10KST1 sets (AID 438;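 active = inhibition above 20% together with a positive visual image hit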;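 also: compound added about 3h40 before a 20 min TNFalpha stimulation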;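 as to inhibition: signal is the nuclear over cytoplasmic p65 intensity ratio per well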). As to conditions: HUVEC TNFa-induced p65 nuclear translocation; cell count: measured here: nuclei count (cytotoxicity indicator), at 2.08 µM; inhibition: at 2 µM, stronger effect = higher value, 0% TNFa-plus-vehicle, 100% no-TNFa wells.
Assay [2] in a line: inhibitors of E-selectin induction by TNFa, primary screen, imaging, HUVEC, immunofluorescence, MLSMR starter and 10KST1 sets (AID 487;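 active = visually confirmed hit in the image check and inhibition above 20%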;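 as to inhibition: signal is fraction of cell area covered by stained E-selectin grains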;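 as to nuclei count: 100% = median nuclei count of all wells on the same plate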). As to conditions: HUVEC TNFalpha-induced E-selectin immunofluorescence imaging, at 2 µM; inhibition: stronger effect = higher value; nuclei count: measured here: cell number, toxicity.
A short description of assay [3]: DUSP6 inhibitors restoring Erk phosphorylation by chemical complementation, primary imaging in DUSP6-transfected HeLa (AID 609).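 As to inhibition: phospho-Erk level distribution per well compared with pooled transfected vehicle control wells.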 As to conditions: HeLa MKP-3 transfected, phospho-Erk imaging KS statistic, at 10 µM, cells stimulated with TPA for 15 min.
The target of assay [4] is Dual specificity protein phosphatase 6 (Homo sapiens) (UniProt Q16828). The assay is described as above. As to conditions: HeLa MKP-3 transfected, phospho-Erk imaging KS statistic; at 10 µM; stronger effect = higher value; cells stimulated with TPA for 15 min.
Sequence of Dual specificity protein phosphatase 6 (Homo sapiens) (Q16828 whole entry, looked up): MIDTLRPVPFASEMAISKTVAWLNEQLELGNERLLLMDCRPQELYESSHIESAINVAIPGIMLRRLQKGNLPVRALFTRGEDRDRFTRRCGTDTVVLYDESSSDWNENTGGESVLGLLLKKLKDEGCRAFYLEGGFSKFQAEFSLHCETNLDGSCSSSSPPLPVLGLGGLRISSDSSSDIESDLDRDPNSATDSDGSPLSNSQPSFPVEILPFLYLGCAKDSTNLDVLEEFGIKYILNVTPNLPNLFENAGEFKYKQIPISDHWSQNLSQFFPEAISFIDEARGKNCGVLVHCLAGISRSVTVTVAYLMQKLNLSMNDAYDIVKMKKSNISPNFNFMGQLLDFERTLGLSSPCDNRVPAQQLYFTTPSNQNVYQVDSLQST
The target of assay [5] is Voltage-gated potassium channel subunit beta-2 (Rattus norvegicus) (UniProt P62483). Description: KvBeta enzyme negative modulators, primary screen, biochemical, NADPH fluorescence (AID 622;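 active = fluorescence slope higher than the sample average by over 3 SD, cut at about -0.22 in these data, passing the limit was not always enough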;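 also: slope of raw intensity against log time taken from 70 to 1610 s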). As to conditions: recombinant KvBeta, 4-cyanobenzaldehyde reduction, at 10 µM, stronger effect = higher value.
Sequence of Voltage-gated potassium channel subunit beta-2 (Rattus norvegicus) (P62483 whole entry, looked up): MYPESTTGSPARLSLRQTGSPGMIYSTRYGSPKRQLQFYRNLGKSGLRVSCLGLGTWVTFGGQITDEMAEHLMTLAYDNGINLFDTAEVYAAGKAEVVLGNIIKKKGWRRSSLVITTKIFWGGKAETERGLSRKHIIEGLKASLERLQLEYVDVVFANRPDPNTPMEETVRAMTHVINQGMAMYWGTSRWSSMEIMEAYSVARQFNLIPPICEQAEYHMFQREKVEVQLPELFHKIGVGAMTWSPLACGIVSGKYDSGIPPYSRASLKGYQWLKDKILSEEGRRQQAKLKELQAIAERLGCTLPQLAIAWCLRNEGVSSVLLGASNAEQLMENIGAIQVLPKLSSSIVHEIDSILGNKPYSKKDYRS
Assay [6] shares this target. Description: KvBeta positive modulators, primary screen, biochemical, NADPH fluorescence (AID 623;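 active = NADPH fluorescence slope more negative than the mean of all samples by about 3 SD, 99.7% confidence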;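 also: fluorescence intensity change per second fitted from 20 to 320 s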). As to conditions: Recombinant KvBeta, NADPH fluorescence decrease slope, 10 min; at 10 µM; stronger effect = lower value.
For assay [7], the target named is Alpha-2C adrenergic receptor (Homo sapiens) (UniProt P18825). Description: modulators of alpha2C/GIRK thallium flux, primary screen, cell-based, HEK293 alpha2C/GIRK1/2 (AID 624;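 active = fluorescence slope after compound addition differing from the mean of all screened samples at 99.7% confidence, in either direction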;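 also: slope of fluorescence ratio to pre-addition baseline per second over 15 to 24 s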). As to conditions: thallium flux BTC fluorescence, at 10 µM, actives lie on both sides.
Sequence of Alpha-2C adrenergic receptor (Homo sapiens) (P18825 whole entry, looked up): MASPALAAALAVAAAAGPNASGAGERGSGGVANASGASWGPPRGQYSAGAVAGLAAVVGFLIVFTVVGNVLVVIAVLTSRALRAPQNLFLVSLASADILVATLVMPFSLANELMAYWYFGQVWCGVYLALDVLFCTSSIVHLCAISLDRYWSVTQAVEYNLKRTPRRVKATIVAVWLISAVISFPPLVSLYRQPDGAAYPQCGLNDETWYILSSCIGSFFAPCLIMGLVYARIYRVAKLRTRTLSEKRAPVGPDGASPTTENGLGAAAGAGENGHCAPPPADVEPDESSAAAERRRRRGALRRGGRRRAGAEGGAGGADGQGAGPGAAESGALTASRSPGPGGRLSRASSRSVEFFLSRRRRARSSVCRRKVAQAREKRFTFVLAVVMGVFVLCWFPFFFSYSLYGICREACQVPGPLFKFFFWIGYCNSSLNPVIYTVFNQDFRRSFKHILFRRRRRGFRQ
The nature of assay [8]: inhibitors of larval lipid processing in zebrafish, primary screen, whole organism, PED6 fluorescence, gall bladder and intestine (AID 686;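 active = a full or partial loss of lipid-probe fluorescence in the fish gall bladder, intestine or both, judged by eye; inactive = no fluorescence loss, or compound toxic to the fish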;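 also: larvae 5 to 7 days old with five fish per well; signal comes from phospholipase A2 cleavage of quenched PED6 carried via bile; overnight exposure to compound and PED6 before scoring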). As to conditions: Zebrafish larvae PED6 lipid processing, fluorescence scoring; screened at 20 µM (by protocol). The method, boiled down:
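Also added: quenched phospholipase substrate PED6, 100 nM final, ingested by larvae; System: zebrafish larvae, 5-7 d; Quantity: 5 larvae per well; Compound: 20 µM single dose; Schedule: overnight compound and PED6 incubation; Read-out: visual per-well fluorescence inhibition score; Measured by: By-eye fluorescence microscopy; Medium: E3.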

A short description of assay [9]: inhibitors of Chlamydomonas gravitaxis, primary screen, whole organism, Chlamydomonas reinhardtii, WT vs cilia-less mutant, absorbance, 96-well (AID 463189;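 active = inhibition at or above 50% relative to wild type and mutant plate controls; inactive = inhibition below 50%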;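 also: 0% = wild type cc124 cells in DMSO and 100% = ciliumless bld1 mutant cells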). As to conditions: OD600 absorbance, 2 days, at 10 µM, stronger effect = higher value.
Setting [10] is: measured here: cell density z-score.
Setting [11] is: measured here: nuclear c-Myc green intensity z-score.
Setting [12] is: measured here: nuclear pErk red intensity z-score, stronger effect = higher value.

Broadly, the inhibition is the relative decrease from the control value, in per cent. With `CCCCc1ccc(NC(=O)CSC2=C(C#N)C(c3ccco3)C3=C(CCCC3=O)N2)cc1` (stereo unspecified), the cell count in [1] was found to be 384. The inhibition in [1] was -8% (inactive); in assay [2], -114% (inactive); in assay [4] it was 7.42% (inactive); in assay [9], -5.66% (inactive). In addition, in [2], the nuclei count turned out to be 151%. Further, the z-score in assay [3] (setting [10]) was 0.415; in [3] (setting [11]) it was 1.7; in assay [3] (setting [12]), -0.943. In assay [5], the fluorescence slope was -0.44 (inactive). Also, the NADPH fluorescence slope in [6] is -9.7e-05 (inactive). Also, in assay [7], the slope is 0.00706 (inactive). Further, the call in assay [8] was inactive.

In the case of `CCCCCCn1cc(C(=O)O)c(=O)c2ccccc21`, the cell count in assay [1] was found to be 426. Besides, the inhibition in assay [1] is -5.3% (inactive); in assay [2], -95% (inactive); in assay [4], -7.28% (inactive); in assay [9], -8.24% (inactive). The nuclei count in assay [2] came out at 158%. Also, the results for the z-score in assay [3] (setting [10]), in assay [3] (setting [11]) and in [3] (setting [12]) were -1.56, 1.61 and 1.42, respectively. In [5], the fluorescence slope was -0.402 (inactive). Also, in assay [6], the NADPH fluorescence slope is -1.4e-06 (inactive). Further, the slope in assay [7] was 0.00525 (inactive). In assay [8], the call was inactive.

For `CNC(=O)c1ncnnc1N(C)C(=O)NCc1ccccc1`, the cell count in [1] came out at 506. In addition, the inhibition in assay [1] was -21% (inactive); in assay [2], -54.6% (inactive); in assay [4] it was -9.66% (inactive); in assay [9], 9.13% (inactive). The nuclei count in assay [2] was 134%. The z-score was 0.229 in [3] (setting [10]), 0.0819 in assay [3] (setting [11]) and -1.12 in [3] (setting [12]). The fluorescence slope in [5] is -0.531 (inactive). The NADPH fluorescence slope in assay [6] was -2.3e-05 (inactive). The slope in [7] was 0.00729 (inactive). Further, in assay [8], the compound was classed as inactive.

Regarding `Cc1cc(=O)oc(C)c1C(=O)NCCNC(=O)c1c(C)cc(=O)oc1C`, the cell count in assay [1] amounted to 496. Besides, the inhibition in assay [1] was -5.9% (inactive); in assay [2], -127% (inactive); in assay [4] it was -14% (inactive); in assay [9], -8.5% (inactive). The same compound registered a nuclei count in assay [2] of 140%. In addition, the figures for the z-score in assay [3] (setting [10]), in [3] (setting [11]) and in [3] (setting [12]) were 0.642, -0.299 and 1.3, respectively. In addition, in [5], the fluorescence slope was -0.534 (inactive). In assay [6], the NADPH fluorescence slope was -3.6e-05 (inactive). In assay [7], the slope is 0.0046 (inactive). The outcome in [8] was inactive.

For `CC(C)Cc1nc(N2CCN(C(=O)C(C)C)CC2)c(C#N)c2c1CCC2`, in assay [1], the cell count turned out to be 541. Moreover, the inhibition is 1% (inactive) in [1], -148% (inactive) in [2], -3.5% (inactive) in [4] and 5.12% (inactive) in [9]. The compound also had a nuclei count in [2] of 141%. For the same compound, the z-score is -1.27 in assay [3] (setting [10]), 0.114 in assay [3] (setting [11]) and 1.85 in [3] (setting [12]). Further, in assay [5], the fluorescence slope was -0.499 (inactive). The NADPH fluorescence slope in [6] was -3.3e-05 (inactive). Besides, the slope in assay [7] was 0.00462 (inactive). The call in assay [8] was inactive.

In the case of `O=C(Nc1ccc2c(c1)OCO2)c1cc2n(n1)C(C(F)(F)F)CC(c1ccccc1)N2` (stereo unspecified), the cell count in [1] was found to be 415. The inhibition in assay [1] was -5.8% (inactive); in assay [2], 33.8% (inactive); in assay [4], 7.48% (inactive); in assay [9], -16.3% (inactive). The compound also yielded a nuclei count in assay [2] of 65.6%. Further, the z-score in assay [3] (setting [10]) is -0.336; in [3] (setting [11]) it was 0.972; in assay [3] (setting [12]) it was -0.0303. Also, the fluorescence slope in assay [5] is -0.544 (inactive). For the same compound, the NADPH fluorescence slope in assay [6] was -7.9e-05 (inactive). The slope in [7] is 0.00462 (inactive). Further, the compound was classed as inactive in [8].

Regarding `CCOCc1nc(N)[nH]c(=O)c1Cc1ccc(OC(C)C)cc1`, the cell count in [1] was 350. In addition, the inhibition was -14.1% (inactive) in assay [1], -184% (inactive) in assay [2], 17% (inactive) in [4] and 23.2% (inactive) in assay [9]. The same compound showed a nuclei count in assay [2] of 133%. Also, the z-score is 0.756 in [3] (setting [10]), -0.664 in assay [3] (setting [11]) and -2.13 in [3] (setting [12]). Besides, in assay [5], the fluorescence slope is -0.436 (inactive). Moreover, the NADPH fluorescence slope in assay [6] is -2e-05 (inactive). Further, the slope in [7] is 0.00784 (inactive). In [8], the call was inactive.

In the case of `COc1ccccc1N1CCN(C2CCN(C(=O)c3cccs3)CC2)CC1`, the cell count in assay [1] was found to be 390. The inhibition in assay [1] was -7.8% (inactive); in assay [2], -197% (inactive); in assay [4] it was -5.89% (inactive); in assay [9] it was 22.3% (inactive). This compound showed a nuclei count in [2] of 173%. For the same compound, the results for the z-score in [3] (setting [10]), in assay [3] (setting [11]) and in [3] (setting [12]) were -0.252, 0.0653 and 1.15, respectively. For the same compound, the fluorescence slope in assay [5] was -0.397 (inactive). In assay [6], the NADPH fluorescence slope was -3e-05 (inactive). Besides, the slope in assay [7] is 0.00342 (inactive). Also, the compound was called inactive in assay [8].

Regarding `CN=C1c2cc3c(Br)c(OC)ccc3n2CCN1C`, the cell count in assay [1] came to 550. The inhibition in [1] was -16.9% (inactive); in [2] it was -28.8% (inactive); in assay [4] it was 8.31% (inactive); in assay [9], -2.97% (inactive). In addition, in assay [2], the nuclei count was determined as 142%. In addition, the figures for the z-score in assay [3] (setting [10]), in [3] (setting [11]) and in [3] (setting [12]) were 0.29, -0.368 and 0.361, respectively. The fluorescence slope in [5] was -0.493 (inactive). Besides, in assay [6], the NADPH fluorescence slope was -5.7e-05 (inactive). Moreover, the slope in [7] is 0.00409 (inactive). The outcome in [8] was “inactive; toxic”.

Take `CC1=CC=CN2CC(O)CN=C12` (stereo unspecified): in [1], the cell count was 552. Moreover, the inhibition in [1] was -3.9% (inactive); in [2], -109% (inactive); in assay [4] it was 22.1% (inactive); in assay [9], 4.05% (inactive). This compound also came in with a nuclei count in assay [2] of 196%. The z-score in assay [3] (setting [10]) was -0.0904; in assay [3] (setting [11]), 1.89; in [3] (setting [12]), -0.427. The fluorescence slope in assay [5] was -0.33 (inactive). The NADPH fluorescence slope in [6] was -1.5e-05 (inactive). Further, the slope in assay [7] is 0.00477 (inactive). Further, in assay [8], the outcome was inactive.

For the compound `COc1cccc(/C(O)=C2\C(=O)C(=O)N(c3ccccn3)C2c2ccccc2OC)c1` (stereo unspecified), in assay [1], the cell count was 512. Besides, the inhibition in [1] is -5.9% (inactive); in assay [2], -90.1% (inactive); in [4], 12.3% (inactive); in assay [9], -14.1% (inactive). In assay [2], this compound registered a nuclei count of 126%. Besides, the z-score in assay [3] (setting [10]) was 1.61; in assay [3] (setting [11]) it was 0.206; in assay [3] (setting [12]), -0.573. Further, in [5], the fluorescence slope is -0.54 (inactive). In addition, in [6], the NADPH fluorescence slope was -2.1e-05 (inactive). Further, in assay [7], the slope was 0.00547 (inactive). In assay [8], the outcome was inactive.

With `CN1CCN(c2ncnc3c2[nH]c2ccc(F)cc23)CC1`, the cell count in assay [1] was 330. Also, the inhibition in assay [1] is -15.6% (inactive); in [2] it was -17.5% (inactive); in [4], -8.76% (inactive); in [9] it was 32.3% (inactive). In assay [2], this compound returned a nuclei count of 64.2%. For the same compound, the z-score in assay [3] (setting [10]) is -0.484; in assay [3] (setting [11]) it was 0.264; in assay [3] (setting [12]), -0.525. The fluorescence slope in [5] is -0.382 (inactive). In assay [6], the NADPH fluorescence slope was -8e-05 (inactive). The slope in assay [7] was 0.00525 (inactive). In assay [8], the outcome was inactive.

For the origin of these results see PubChem BioAssay.
